≈ marks a conversion by molar mass, not a printed value.
Assays:
[1] = Prodrug conversion in simulated gastric fluid assessed as half life; type: ADME; settings: simulated gi fluid
In short: (§1)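 Incubations used 2 µM compound at 37 °C in either SGF (0.2% NaCl/HCl, pH 1.2, pepsin 3.2 mg/mL) or SIF (KH2PO4/NaOH, pH 7.5, pancreatin 10 mg/mL). Samples were quenched 1:2 with acetonitrile/methanol 1:1 and analysed by HPLC. t1/2 = 0.693/first-order disappearance rate.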

Rattus norvegicus [2] = test: AUC in rat plasma assessed as (E)-3-(4-(1-(2-(5-chloropyrimidin-2-yl)-3-cyclopentyl-1-methyl-1H-indole-6-carboxamido)cyclobutanecarboxamido)-2-ethoxyphenyl)acrylic acid at 10 mg/kg, po using 10.6% PEG400, 5.4% Cremophor EL, 2.6% Labrasol, 1.4% Capmul MCM in water (80%) vehicle; type: ADME, organism-based; design: dose 10 mg/kg, route oral; settings: in vivo
In short: (§2)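 Fasted rats were given a single 10 mg/kg oral dose, with n = 3 per dose and route. Plasma was extracted by solid-phase extraction. Analysis used HPLC with diode-array UV (200–400 nm, peak height at best S/N) or LC/MS. Calibration standards were made in blank plasma, with LOQ 7–14 ng/mL. Parameters came from noncompartmental analysis.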

Intestine = test: Prodrug conversion in rat intestinal microsomes assessed as half life
Plasma [3] = test: Prodrug conversion in rat plasma assessed as half life; type: ADME, cell-free
In short: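 Rat plasma (from centrifuged whole blood) was incubated with 2 µM compound at 37 °C. Samples were quenched 1:3 with acetonitrile/methanol 1:1, centrifuged and analysed by HPLC-PDA. Half-life was taken as 0.693/first-order rate of loss of the starting compound.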

Rattus norvegicus [4] = test: Cmax in rat plasma assessed as (E)-3-(4-(1-(2-(5-chloropyrimidin-2-yl)-3-cyclopentyl-1-methyl-1H-indole-6-carboxamido)cyclobutanecarboxamido)-2-ethoxyphenyl)acrylic acid at 10 mg/kg, po using 0.5% Methyl cellulose, 0.3% Tween-80, 1% N-methylpyrrolidone in water vehicle; type: ADME, organism-based; design: dose 10 mg/kg, route oral; settings: in vivo; in short: as §2
[5] = (§3) AUC in rat plasma at 10 mg/kg, po using 10.6% PEG400, 5.4% Cremophor EL, 2.6% Labrasol, 1.4% Capmul MCM in water (80%) vehicle; type: ADME, organism-based; design: dose 10 mg/kg, route oral; settings: plasma; in short: as §2
Liver microsome [6] = test: Prodrug conversion in human liver microsomes assessed as half life
[7] = (§4) Cmax in rat plasma at 10 mg/kg, po using 0.5% Methyl cellulose, 0.3% Tween-80, 1% N-methylpyrrolidone in water vehicle; type: ADME, organism-based; design: dose 10 mg/kg, route oral; settings: plasma; in short: as §2
Liver microsome [8] = test: Prodrug conversion in rat liver microsomes assessed as half life
Rattus norvegicus [9] = test: Cmax in rat plasma assessed as (E)-3-(4-(1-(2-(5-chloropyrimidin-2-yl)-3-cyclopentyl-1-methyl-1H-indole-6-carboxamido)cyclobutanecarboxamido)-2-ethoxyphenyl)acrylic acid at 10 mg/kg, po using 10.6% PEG400, 5.4% Cremophor EL, 2.6% Labrasol, 1.4% Capmul MCM in water (80%) vehicle; type: ADME, organism-based; design: dose 10 mg/kg, route oral; settings: in vivo; in short: as §2
Plasma [10] = test: Prodrug conversion in human plasma assessed as half life
[11] = Prodrug conversion in simulated intestinal fluid assessed as half life; type: ADME; settings: simulated gi fluid; in short: as §1
[12] = (§5) AUC in rat plasma at 10 mg/kg, po using 0.5% Methyl cellulose, 0.3% Tween-80, 1% N-methylpyrrolidone in water vehicle; type: ADME, organism-based; design: dose 10 mg/kg, route oral; settings: plasma; in short: as §2
Rattus norvegicus [13] = test: AUC in rat plasma assessed as (E)-3-(4-(1-(2-(5-chloropyrimidin-2-yl)-3-cyclopentyl-1-methyl-1H-indole-6-carboxamido)cyclobutanecarboxamido)-2-ethoxyphenyl)acrylic acid at 10 mg/kg, po using 0.5% Methyl cellulose, 0.3% Tween-80, 1% N-methylpyrrolidone in water vehicle; type: ADME, organism-based; design: dose 10 mg/kg, route oral; settings: in vivo; in short: as §2
[14] = (§6) Cmax in rat plasma at 10 mg/kg, po using 10.6% PEG400, 5.4% Cremophor EL, 2.6% Labrasol, 1.4% Capmul MCM in water (80%) vehicle; type: ADME, organism-based; design: dose 10 mg/kg, route oral; settings: plasma; in short: as §2
[15] = Prodrug conversion in human intestinal microsomes assessed as half life
Rattus norvegicus [16] = test: as §4; type: ADME, organism-based; design: dose 10 mg/kg, route oral; settings: in vivo, BLD = below limit of detection; in short: as §2
Rattus norvegicus [17] = test: as §5; type: ADME, organism-based; design: dose 10 mg/kg, route oral; settings: in vivo, BLD = below limit of detection; in short: as §2
[18] = Solubility of the compound at pH 6.8; type: physicochemical; settings: buffer
[19] = Prodrug solubility in capmul; type: ADME
Rattus norvegicus [20] = test: as §3; type: ADME, organism-based; design: dose 10 mg/kg, route oral; settings: in vivo, BLD = below limit of detection; in short: as §2
[21] = Prodrug solubility in solutol; type: ADME
Rattus norvegicus [22] = test: as §6; type: ADME, organism-based; design: dose 10 mg/kg, route oral; settings: in vivo, BLD = below limit of detection; in short: as §2
[23] = Prodrug solubility in Labrasol; type: ADME
[24] = Dissociation constant, pKa of the compound; type: physicochemical
Rhesus monkey [25] = test: AUC in monkey assessed as (E)-3-(4-(1-(2-(5-chloropyrimidin-2-yl)-3-cyclopentyl-1-methyl-1H-indole-6-carboxamido)cyclobutanecarboxamido)-2-ethoxyphenyl)acrylic acid at 10 mg/kg using 10.6% PEG400, 5.4% Cremophor EL, 2.6% Labrasol, 1.4% Capmul MCM in water (80%) vehicle; type: ADME, organism-based, Macaca mulatta, Plasma; design: dose 10 mg/kg; settings: in vivo
Rattus norvegicus [26] = test: Mean residence time in rat assessed as (E)-3-(4-(1-(2-(5-chloropyrimidin-2-yl)-3-cyclopentyl-1-methyl-1H-indole-6-carboxamido)cyclobutanecarboxamido)-2-ethoxyphenyl)acrylic acid at 2 mg/kg, iv; type: ADME, organism-based; design: dose 2 mg/kg, route intravenous; settings: in vivo
In short: (§7)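 Overnight-fasted rats received 2 mg/kg IV in 70% PEG400:30% water, n = 3. Plasma parent drug was quantified after solid-phase extraction by HPLC-UV or LC/MS against blank-plasma calibration standards (LOQ 7–14 ng/mL). Noncompartmental analysis gave the PK parameters.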

[27] = Prodrug solubility in PEG400; type: ADME
Rhesus monkey [28] = test: Oral bioavailability in monkey assessed as (E)-3-(4-(1-(2-(5-chloropyrimidin-2-yl)-3-cyclopentyl-1-methyl-1H-indole-6-carboxamido)cyclobutanecarboxamido)-2-ethoxyphenyl)acrylic acid at 10 mg/kg using 10.6% PEG400, 5.4% Cremophor EL, 2.6% Labrasol, 1.4% Capmul MCM in water (80%) vehicle; type: ADME, organism-based, Macaca mulatta; settings: in vivo
Rattus norvegicus [29] = test: AUC in rat assessed as (E)-3-(4-(1-(2-(5-chloropyrimidin-2-yl)-3-cyclopentyl-1-methyl-1H-indole-6-carboxamido)cyclobutanecarboxamido)-2-ethoxyphenyl)acrylic acid at 2 mg/kg, iv; type: ADME, organism-based, Plasma; design: dose 2 mg/kg, route intravenous; settings: in vivo; in short: as §7
[30] = AUC in dog at 10 mg/kg, po using 10.6% PEG400, 5.4% Cremophor EL, 2.6% Labrasol, 1.4% Capmul MCM in water (80%) vehicle; type: ADME, organism-based, Canis lupus familiaris; design: dose 10 mg/kg, route oral; settings: plasma
Rattus norvegicus [31] = test: Volume of distribution at steady state in rat assessed as (E)-3-(4-(1-(2-(5-chloropyrimidin-2-yl)-3-cyclopentyl-1-methyl-1H-indole-6-carboxamido)cyclobutanecarboxamido)-2-ethoxyphenyl)acrylic acid at 2 mg/kg, iv; type: ADME, organism-based; design: dose 2 mg/kg, route intravenous; settings: in vivo; in short: as §7
Canis familiaris [32] = test: AUC in dog assessed as (E)-3-(4-(1-(2-(5-chloropyrimidin-2-yl)-3-cyclopentyl-1-methyl-1H-indole-6-carboxamido)cyclobutanecarboxamido)-2-ethoxyphenyl)acrylic acid at 10 mg/kg using 10.6% PEG400, 5.4% Cremophor EL, 2.6% Labrasol, 1.4% Capmul MCM in water (80%) vehicle; type: ADME, organism-based, Canis lupus familiaris, Plasma; design: dose 10 mg/kg; settings: in vivo
Canis familiaris [33] = test: Oral bioavailability in dog assessed as (E)-3-(4-(1-(2-(5-chloropyrimidin-2-yl)-3-cyclopentyl-1-methyl-1H-indole-6-carboxamido)cyclobutanecarboxamido)-2-ethoxyphenyl)acrylic acid at 10 mg/kg using 10.6% PEG400, 5.4% Cremophor EL, 2.6% Labrasol, 1.4% Capmul MCM in water (80%) vehicle; type: ADME, organism-based, Canis lupus familiaris; settings: in vivo
Rattus norvegicus [34] = test: Oral bioavailability in rat assessed as (E)-3-(4-(1-(2-(5-chloropyrimidin-2-yl)-3-cyclopentyl-1-methyl-1H-indole-6-carboxamido)cyclobutanecarboxamido)-2-ethoxyphenyl)acrylic acid at 10 mg/kg using 10.6% PEG400, 5.4% Cremophor EL, 2.6% Labrasol, 1.4% Capmul MCM in water (80%) vehicle; type: ADME, organism-based; settings: in vivo
Rattus norvegicus [35] = test: Half life in rat assessed as (E)-3-(4-(1-(2-(5-chloropyrimidin-2-yl)-3-cyclopentyl-1-methyl-1H-indole-6-carboxamido)cyclobutanecarboxamido)-2-ethoxyphenyl)acrylic acid at 2 mg/kg, iv; type: ADME, organism-based; design: dose 2 mg/kg, route intravenous; settings: in vivo; in short: as §7

t1/2 [1] [h]	AUC (Rattus norvegicus [2]) [µM·h]	t1/2 (Intestine) [h]	t1/2 (Plasma [3]) [h]	Cmax (Rattus norvegicus [4]) [nM]	t1/2 (Liver microsome [6]) [h]	t1/2 (Liver microsome [8]) [h]	Cmax (Rattus norvegicus [9]) [nM]	t1/2 (Plasma [10]) [h]	t1/2 [11] [h]	AUC (Rattus norvegicus [13]) [µM·h]	Cmax [14] [nM]	t1/2 [15] [h]	solubility [19] [mg/mL]	AUC (Rattus norvegicus [20])	solubility [21] [mg/mL]	Cmax (Rattus norvegicus [22])	solubility [23] [mg/mL]	pKa [24]	Structure (SMILES)	also measured
2.5	30.7	1.82	> 5	510	12.7	1.63	5200	> 5	6.87	5.7	840	9.07							CCOc1cc(NC(=O)C2(NC(=O)c3ccc4c(C5CCCC5)c(-c5ncc(Cl)cn5)n(C)c4c3)CCC2)ccc1/C=C/C(=O)OC	AUC [5]: 2.6 µM·h; Cmax [7]: 10 nM; AUC [12]: 0.07 µM·h
				80	1.48	0.13				0.49									CCOc1cc(NC(=O)C2(NC(=O)c3ccc4c(C5CCCC5)c(-c5ncc(Cl)cn5)n(C)c4c3)CCC2)ccc1/C=C/C(=O)OCOP(=O)(O)OC(C)(C)C	Cmax (Rattus norvegicus [16]): BLD; AUC (Rattus norvegicus [17]): BLD; solubility [18]: 0.781 mg/mL (≈ 0.966 mM)
0.85	19.3	1.27	1.83		0.8	0.733	4000	> 5	3.17			3.42	< 15	BLD	< 15	BLD	< 30		CCOc1cc(NC(=O)C2(NC(=O)c3ccc4c(C5CCCC5)c(-c5ncc(Cl)cn5)n(C)c4c3)CCC2)ccc1/C=C/C(=O)OCC(=O)N1CCOCC1	
1.3		0.083		4200	0.167	0.15				14.5		0.467							CCOc1cc(NC(=O)C2(NC(=O)c3ccc4c(C5CCCC5)c(-c5ncc(Cl)cn5)n(C)c4c3)CCC2)ccc1/C=C/C(=O)OCOP(=O)(O)O	Cmax [7]: 50 nM; AUC [12]: 0.09 µM·h; solubility [18]: 0.14 mg/mL (≈ 0.186 mM)
	6.5						1100						< 60	BLD	< 100	BLD	< 60	7.7	CCOc1cc(NC(=O)C2(NC(=O)c3ccc4c(C5CCCC5)c(-c5ncc(Cl)cn5)n(C)c4c3)CCC2)ccc1/C=C/C(=O)OCCN1CCCC1	
1.82	10.1	1.47	1.4		1.5	0.317	1600	> 5	6.6			> 5	< 100	BLD	< 100	BLD	< 100	7.7	CCOc1cc(NC(=O)C2(NC(=O)c3ccc4c(C5CCCC5)c(-c5ncc(Cl)cn5)n(C)c4c3)CCC2)ccc1/C=C/C(=O)OCCN(C)C	
	38.5		1.43				9200				20		> 100	BLD	> 200		> 200		CCOc1cc(NC(=O)C2(NC(=O)c3ccc4c(C5CCCC5)c(-c5ncc(Cl)cn5)n(C)c4c3)CCC2)ccc1/C=C/C(=O)OCC(=O)N(C)C	AUC (Rhesus monkey [25]): 26 µM·h; MRT (Rattus norvegicus [26]): 2.8 h; solubility [27]: > 200 mg/mL; F (Rhesus monkey [28]): 35%; AUC (Rattus norvegicus [29]): 10.5 µM·h; AUC [30]: 0.69 µM·h; Vdss (Rattus norvegicus [31]): 0.73 L/kg; AUC (Canis familiaris [32]): 11.5 µM·h; F (Canis familiaris [33]): 4%; F (Rattus norvegicus [34]): 38%; t1/2 (Rattus norvegicus [35]): 2.1 h
0.333	35.2	3.5	1.6		0.917	0.583	7200	> 5	4.28		70	15.2	< 30		< 60		< 60	5.7	CCOc1cc(NC(=O)C2(NC(=O)c3ccc4c(C5CCCC5)c(-c5ncc(Cl)cn5)n(C)c4c3)CCC2)ccc1/C=C/C(=O)OCCN1CCOCC1	AUC [5]: 0.2 µM·h
	1.5				0.35	0.15	260						< 100	BLD	< 100	BLD	< 100	6.6	CCOc1cc(NC(=O)C2(NC(=O)c3ccc4c(C5CCCC5)c(-c5ncc(Cl)cn5)n(C)c4c3)CCC2)ccc1/C=C/C(=O)OCC(=O)N1CCN(C)CC1	
	7.9				1.85	0.217	1200							BLD	< 100	BLD	< 100	7.7	CCOc1cc(NC(=O)C2(NC(=O)c3ccc4c(C5CCCC5)c(-c5ncc(Cl)cn5)n(C)c4c3)CCC2)ccc1/C=C/C(=O)OCCN1CCN(C)CC1	

Source: ChEMBL document CHEMBL3352534, “A prodrug strategy for the oral delivery of a poorly soluble HCV NS5B thumb pocket 1 polymerase inhibitor using self-emulsifying drug delivery systems (SEDDS)” (Bioorg Med Chem Lett, 2015)
